Test results published in ChEMBL document CHEMBL4765297, “In silico/in vitro screening and hit evaluation identified new phenothiazine anti-prion derivatives” (Eur J Med Chem, 2020).
pIC50: −log10 of the molar value. The source made the active and inactive calls.

Key:
ScN2a [1] = assay: Anti-prion activity against RML prion protein in mouse N2a cells assessed as Scrapie prion protein level at 1 uM in presence of proteinase K by Western blotting analysis relative to control; format: cell-based
How it was run: (§1)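 ScN2a or ScGT1 cells chronically infected with RML or 22L prions (N2a in MEM/10% FBS; GT1 in DMEM/10% FBS) treated 4 days with compound (DMSO stock diluted in EtOH, then medium; final DMSO ≤0.1%). Immunoblot with anti-PrP Fab W226, ECL, densitometry, normalized to untreated control (100%).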

N2a [2] = assay: Cytotoxicity against mouse N2a cells assessed as reduction in cell viability incubated for 30 mins by Calcein assay; format: cell-based; settings: 0.5 h
How it was run: (§2)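 N2a, ScN2a, GT1 or ScGT1 cells seeded (2.5×10^4/mL MEM for N2a lines; 3×10^4/mL DMEM for GT1 lines), settled 1 day. Treated at 0.1, 1 and 10 µM for 5 days at 37 °C, 5% CO2. Read-outs: MTT (5 mg/mL, 3 h, DMSO/2-propanol solubilization, A590); CCK-8 (4 h, A450); calcein-AM (2.5 µM added, 30 min, 492/525 nm). Viability threshold 80%.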

N2a [3] = assay: Cytotoxicity against mouse N2a cells assessed as reduction in cell viability incubated for 4 hrs by CCK-8 assay; format: cell-based; how it was run: as §2
N2a [4] = assay: Cytotoxicity against mouse N2a cells assessed as reduction in cell viability incubated for 3 hrs by MTT assay; format: cell-based; how it was run: as §2
ScN2a [5] = assay: Anti-prion activity against RML prion protein in mouse N2a cells assessed as Scrapie prion protein level at 1 uM in absence of proteinase K by Western blotting analysis relative to control; format: cell-based; how it was run: as §1
ScN2a [6] = assay: Anti-prion activity in mouse ScN2a cells at 1:2 Prp to compound concentration in presence of proteinase K by Western blotting analysis relative to control; format: functional
How it was run: (§3)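 Filtered through 3 kDa centrifugal membrane; filtrate (or compound alone, with or without filtration) given to ScN2a cells 4 days. PK-digested/undigested lysates immunoblotted with W226; three independent experiments, control normalized to 100%.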

ScN2a [7] = assay: Anti-prion activity in mouse ScN2a cells at 1N in presence of proteinase K by Western blotting analysis relative to control; format: functional; how it was run: as §3
ScN2a [8] = assay: Anti-prion activity in mouse ScN2a cells at 1:5 Prp to compound concentration in presence of proteinase K by Western blotting analysis relative to control; format: functional; how it was run: as §3
ScGT1 [9] = assay: Anti-prion activity against RML prion protein in mouse ScGT1 cells assessed as Scrapie prion protein level at 4 uM in absence of proteinase K by Western blotting analysis relative to control; format: cell-based; how it was run: as §1
N2a [10] = assay: Anti-prion activity in mouse N2a cells assessed as effect on localization of cell membrane at 4 uM by immunofluorescence staining assay; format: functional, cell-based
How it was run: (§4)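 N2a cells on poly-lysine coverslips treated with 0.4 or 4 µM. Chilled on ice 15 min, live surface staining with W226 (1:200) 20 min on ice, then fixed in 4% PFA and blocked in 7% goat serum. Alexa488 anti-mouse secondary 1 h, DAPI counterstain, confocal imaging of surface PrPC.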

ScN2a [11] = assay: Anti-prion activity in mouse ScN2a cells at 2:1 Prp to compound concentration in absence of proteinase K by Western blotting analysis relative to control; format: functional; how it was run: as §3
ScN2a [12] = assay: Anti-prion activity in mouse ScN2a cells in absence of proteinase K by Western blotting analysis relative to control; format: functional; how it was run: as §1
N2a [13] = assay: Anti-prion activity in mouse N2a cells assessed as effect on localization of cell membrane at 0.4 uM by immunofluorescence staining assay; format: functional, cell-based; how it was run: as §4
ScN2a [14] = assay: Anti-prion activity against 22L prion protein in mouse ScN2a cells assessed as Scrapie prion protein level at 4 uM in absence of proteinase K by Western blotting analysis relative to control; format: cell-based; how it was run: as §1
ScGT1 [15] = assay: Anti-prion activity against RML prion protein in mouse ScGT1 cells assessed as Scrapie prion protein level at 4 uM in presence of proteinase K by Western blotting analysis relative to control; format: cell-based; how it was run: as §1
ScN2a [16] = assay: Anti-prion activity in mouse ScN2a cells at 2:1 Prp to compound concentration in presence of proteinase K by Western blotting analysis relative to control; format: functional; how it was run: as §3
[17] = Anti-prion activity against RML prion protein in mouse ScN2a cells in presence of proteinase K by Western blotting analysis; format: cell-based
How it was run: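 ScN2a-RML cells treated 4 days with 8 concentrations from 0 to 4 µM. Lysates PK-digested (10 µg PK, 1 h, 37 °C) and ultracentrifuged. Pellets denatured in 8 M GdnHCl and coated on ELISA plates overnight at 4 °C. Detection with W226 (1.5 µg/mL), HRP secondary and TMB, A450. IC50 taken from the dose-response curve, with Western blot confirmation.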

ScN2a [18] = assay: Anti-prion activity against 22L prion protein in mouse ScN2a cells assessed as Scrapie prion protein level at 4 uM in presence of proteinase K by Western blotting analysis relative to control; format: cell-based; how it was run: as §1
ScN2a [19] = assay: Anti-prion activity in mouse ScN2a cells at 1:1 Prp to compound concentration in presence of proteinase K by Western blotting analysis relative to control; format: functional; how it was run: as §3
ScGT1 [20] = assay: Anti-prion activity against 22L prion protein in mouse ScGT1 cells assessed as Scrapie prion protein level at 4 uM in presence of proteinase K by Western blotting analysis relative to control; format: cell-based; how it was run: as §1
ScN2a [21] = assay: Anti-prion activity in mouse ScN2a cells in presence of proteinase K by Western blotting analysis relative to control; format: functional; how it was run: as §1
ScN2a [22] = assay: Anti-prion activity against RML prion protein in mouse ScN2a cells assessed as Scrapie prion protein level at 4 uM in presence of proteinase K by Western blotting analysis relative to control; format: cell-based; how it was run: as §1
ScN2a [23] = assay: Cytotoxicity against mouse ScN2a cells upto 10 uM; format: cell-based; how it was run: as §2
ScN2a [24] = assay: Anti-prion activity in mouse ScN2a cells at 1N in absence of proteinase K by Western blotting analysis relative to control; format: functional; how it was run: as §3
ScN2a [25] = assay: Anti-prion activity against RML prion protein in mouse ScN2a cells assessed as Scrapie prion protein level at 4 uM in absence of proteinase K by Western blotting analysis relative to control; format: cell-based; how it was run: as §1
ScN2a [26] = assay: Anti-prion activity in mouse ScN2a cells at 1:1 Prp to compound concentration in absence of proteinase K by Western blotting analysis relative to control; format: functional; how it was run: as §3
ScN2a [27] = assay: Anti-prion activity in mouse ScN2a cells at 1:2 Prp to compound concentration in absence of proteinase K by Western blotting analysis relative to control; format: functional; how it was run: as §3
ScGT1 [28] = assay: Anti-prion activity against 22L prion protein in mouse ScGT1 cells assessed as Scrapie prion protein level at 4 uM in absence of proteinase K by Western blotting analysis relative to control; format: cell-based; how it was run: as §1
ScN2a [29] = assay: Anti-prion activity in mouse ScN2a cells at 1:5 Prp to compound concentration in absence of proteinase K by Western blotting analysis relative to control; format: functional; how it was run: as §3

## Cn1c(=O)c2cc(C(=O)N3CCC(Cc4ccccc4)CC3)sc2c2ccc(Cl)cc21
ScN2a [1]
  Activity: 82.4%
N2a [2]
  Activity: Non-Toxic
N2a [3]
  Activity: Non-Toxic
N2a [4]
  Activity: Non-Toxic
ScN2a [5]
  Activity: 99.6%

## C/C(=N\Nc1ccnc2cc(Cl)ccc12)c1ccc2c(c1)N(CCCN(C)C)c1ccccc1S2
ScN2a [1]
  Activity: 11.9%
ScN2a [5]
  Activity: 68.7%

## CCOc1ccc(CNC(=O)CSc2c3c(nc4cc(Cl)ccc24)CCCC3)cc1
ScN2a [1]
  Activity: 102%
N2a [2]
  Activity: Non-Toxic
N2a [3]
  Activity: Non-Toxic
N2a [4]
  Activity: Non-Toxic
ScN2a [5]
  Activity: 110%

## C/C(=N\Nc1ccnc2cc(Cl)ccc12)c1ccc2c(c1)Nc1ccccc1S2
ScN2a [6]
  Activity: 65.7%
ScN2a [7]
  Activity: 22.6%
ScN2a [8]
  Activity: 13.6%
ScGT1 [9]
  Activity: 42%
N2a [10]
  Activity: inactive
ScN2a [11]
  Activity: 114.4%
ScN2a [12]
  Activity: 48.8%
N2a [13]
  Activity: inactive
ScN2a [14]
  Activity: 48.7%
ScGT1 [15]
  Activity: 12.3%
ScN2a [1]
  Activity: 35.6%
ScN2a [16]
  Activity: 108.2%
[17]
  pIC50: 6.38
N2a [2]
  Activity: Non-Toxic
ScN2a [18]
  Activity: 5.1%
ScN2a [19]
  Activity: 90.1%
ScGT1 [20]
  Activity: 11%
ScN2a [21]
  Activity: 25.2%
ScN2a [22]
  Activity: 9.4%
ScN2a [23]
  Activity: Non-Toxic
ScN2a [24]
  Activity: 51.7%
ScN2a [25]
  Activity: 62.1%
N2a [3]
  Activity: Non-Toxic
ScN2a [26]
  Activity: 117.6%
ScN2a [27]
  Activity: 98.4%
ScGT1 [28]
  Activity: 39.2%
N2a [4]
  Activity: Non-Toxic
ScN2a [5]
  Activity: 55.7%
ScN2a [29]
  Activity: 41%

## O=C(Nc1ccc(Oc2ccccc2)cc1)c1cc2cc3ccc(Cl)cc3nc2o1
ScN2a [1]
  Activity: 109%
N2a [2]
  Activity: Non-Toxic
N2a [3]
  Activity: Non-Toxic
N2a [4]
  Activity: Non-Toxic
ScN2a [5]
  Activity: 92.6%

## COC(=O)c1ccc(COc2ccc(/C=N/Nc3ccnc4cc(Cl)ccc34)cc2OC)cc1
ScN2a [1]
  Activity: 82.3%
N2a [2]
  Activity: Non-Toxic
N2a [3]
  Activity: Non-Toxic
N2a [4]
  Activity: Non-Toxic
ScN2a [5]
  Activity: 95.6%

## COc1ccc2nc(NC(=O)c3cc4c(=O)n(C)c5cc(Cl)ccc5c4s3)sc2c1
ScN2a [1]
  Activity: 85.4%
N2a [2]
  Activity: Non-Toxic
N2a [3]
  Activity: Non-Toxic
N2a [4]
  Activity: Non-Toxic
ScN2a [5]
  Activity: 69.1%

## CCc1ccc(CNC(=O)CSc2c3c(nc4cc(Cl)ccc24)CCCC3)cc1
ScN2a [1]
  Activity: 77.1%
N2a [2]
  Activity: Non-Toxic
N2a [3]
  Activity: Non-Toxic
N2a [4]
  Activity: Non-Toxic
ScN2a [5]
  Activity: 83.5%

## Cn1c(=O)c2cc(C(=O)Nc3ccc(Oc4ccccc4)cc3)sc2c2ccc(Cl)cc21
ScN2a [1]
  Activity: 94.4%
N2a [2]
  Activity: Non-Toxic
N2a [3]
  Activity: Non-Toxic
N2a [4]
  Activity: Non-Toxic
ScN2a [5]
  Activity: 92.5%

## C/C(=N\Nc1ccnc2cc(Cl)ccc12)c1ccc2c(c1)N(CCN1CCCCC1)c1ccccc1S2
ScN2a [1]
  Activity: 13.6%
ScN2a [5]
  Activity: 70.2%

## C/C(=N\Nc1ccnc2cc(Cl)ccc12)c1ccc2c(c1)N(CCN1CCN(C)CC1)c1ccccc1S2
ScN2a [1]
  Activity: 4.4%
ScN2a [5]
  Activity: 55.9%

## Cc1cc(/C=N/Nc2ccnc3cc(Cl)ccc23)c(C)cc1/C=N/Nc1ccnc2cc(Cl)ccc12
ScN2a [1]
  Activity: 70.9%
N2a [2]
  Activity: Non-Toxic
N2a [3]
  Activity: Non-Toxic
N2a [4]
  Activity: Non-Toxic
ScN2a [5]
  Activity: 63.8%

## C/C(=N\Nc1ccnc2cc(Cl)ccc12)c1ccc2c(c1)N(CCN1CCOCC1)c1ccccc1S2
ScN2a [1]
  Activity: 70.3%
ScN2a [5]
  Activity: 95.3%

## C/C(=N\Nc1ccnc2cc(Cl)ccc12)c1ccc2c(c1)N(CCN(C)C)c1ccccc1S2
ScN2a [1]
  Activity: 8.6%
ScN2a [5]
  Activity: 60.2%

## Cn1c(CSc2ccnc3cc(Cl)ccc23)nnc1SCC(=O)N1CCN(c2ccccc2)CC1
ScN2a [1]
  Activity: 88%
N2a [2]
  Activity: Non-Toxic
N2a [3]
  Activity: Non-Toxic
N2a [4]
  Activity: Non-Toxic
ScN2a [5]
  Activity: 85.8%
